Results on 4 compounds are retold here after paper PMC13031150 (Acta Pharmaceutica Sinica. B, 2025).

Assay [1] concerns VCP phosphorylation in KBM5-T315I cells. The assay is described as follows: VCP phosphorylation in cells. The following applies: 50 μmol/L NG52, 24 h. In kind it is cell-based, human. An outline of the steps:
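KBM5-T315I cells were treated 24 h with test compound. Lysates were immunoprecipitated with anti-VCP antibody and immunoblotted with a pan-phospho-Ser/Thr antibody.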

In assay [2] the test system is KBM5-T315I cells. The assay is described as follows: Autophagy readouts. Type of assay: cell-based, human.
The subject of the next assay is KBM5 cells. The assay is described as follows: CCK-8 cell viability assay, including SynergyFinder synergy analysis. The following applies: NG52 combined with imatinib, KBM5, 24 h, CCK-8, SynergyFinder. In kind it is cell-based, human. An outline of the steps:
(§1)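 Viability was read by CCK-8. […] A second test compound, 0–80 μmol/L alone or with a TKI, was given for 12 h. δ-scores came from SynergyFinder: >10 synergy, <−10 antagonism. SEM, n = 3.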

Assay [3] has as its system KBM5-T315I cells. Described as above. Type of assay: cell-based, human. An outline of the steps:
as §1

The subject of a further assay is KBM5-T315I xenograft. The assay is described as follows: Subcutaneous KBM5-T315I xenograft in NOD/SCID mice. Type of assay: in vivo, mouse. The following applies: CPU-216 20 mg/kg, NG52 100 mg/kg.
In another assay the test system is VCP-KD-KBM5-T315I cells. The assay can be described thus: CCK-8 cell viability with synergy analysis in VCP-knockdown cells. Type of assay: cell-based, human. The following applies: NG52 combined with imatinib, 24 h. The method, boiled down: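 Viability was read by CCK-8, and δ-scores were computed in SynergyFinder (>10 synergy, <−10 antagonism).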
The test system of another assay is BCR-ABL. The assay can be described thus: BCR-ABL protein level by Western blot. In kind it is cell-based, human. The following applies: KBM5-T315I, NG52 0–50 μmol/L, 24 h, dose-dependent.
Assay [4] concerns KBM5-T315I cells. The assay can be described thus: LDH / lactate production. Type of assay: cell-based, human. The following applies: NG52 6.25–50 μmol/L, 24 h.
Assay [5] concerns KBM5-T315I cells-bearing NOD/SCID mice. The assay is described as follows: Tail-vein KBM5-T315I leukemia model in NOD/SCID mice. Type of assay: in vivo, mouse. The following applies: single agent: imatinib 100 mg/kg, CPU-216 20 mg/kg. The method, boiled down:
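Female NOD/SCID mice aged 4–6 weeks received sublethal irradiation (1.8 Gy), then KBM5-T315I cells by tail vein within 24 h. After 7 days of engraftment, dosing was on alternate days for 4 weeks, with saline as vehicle. Peripheral-blood human CD45⁺ cells were measured by flow cytometry, along with spleen weight and Kaplan–Meier survival. SEM, n ≥ 3.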

Assay [6] concerns KBM5-T315I-PGK1-KD, PGK1-OE and PGK1-T378P cells. The assay is described as follows: CCK-8 cell viability in PGK1-modified KBM5-T315I cells. In kind it is cell-based, human. The following applies: KBM5-T315I-PGK1-KD versus KBM5-T315I, 24 h. The method, boiled down:
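KBM5-T315I lines were empty-vector (NC), PGK1-overexpressing (OE), shPGK1 knockdown (KD), or KD re-transfected with PGK1-WT or PGK1-T378P cDNA. […] WT, OE, KD and T378P cells received test compound 0–80 μmol/L for […]. Viability was read by CCK-8; SEM, n = 3.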

[7] abbreviates: KBM5-T315I, Western blot, NG52 dose-dependent, CPU-216 0–6 μmol/L, 0–12 h.

Structures are written as SMILES.

Consider `CC(C)n1cnc2c(Nc3cccc(Cl)c3)nc(NCCO)nc21` [NG52], for which, in [1], the VCP phosphorylation levels result is “reduction”. In the assay with KBM5-T315I cells [2] (KBM5-T315I transfected with GFP-LC3B), the “Formation of LC3 puncta” value was “promote”. For the same compound, the “Beclin 1 ubiquitination” value with KBM5-T315I cells [2] (KBM5-T315I, NG52 50 μmol/L with 10 μmol/L MG132, 24 h) was “decreased”. In addition, the “Beclin 1 expression and LC3B-II/LC3B-I ratio” value in the assay with KBM5-T315I cells [2] (setting [7]) is listed as “increased”. Further, in the assay on KBM5-T315I cells [2] (setting [7]), the SQSTM1 expression result is reported as “reducing”. Besides, the “Autophagic vesicles (transmission electron microscopy)” value in the assay with KBM5-T315I cells [2] (KBM5-T315I, NG52 50 μmol/L, CPU-216 6 μmol/L) is “marked increase”. Further, the “Synergy score (δ-score)” value with KBM5 cells was −7.32; in the assay with KBM5-T315I cells [3] (NG52 combined with imatinib, NC (empty vector control) KBM5-T315I cells, 24 h) it was 15.66; with KBM5-T315I cells [3] (NG52 combined with ponatinib, KBM5-T315I, 24 h, CCK-8, SynergyFinder) it was 10.11; in the assay with VCP-KD-KBM5-T315I cells it was 7.57. The “Inhibitory effect on cell viability, KBM5-T315I versus KBM5” value in the assay with KBM5-T315I cells [3] (0–400 μmol/L, 24 h, CCK-8) is “better inhibitory effect on KBM5-T315I”. In addition, the Synergy score in the assay with KBM5-T315I cells [3] (NG52 combined with imatinib, KBM5-T315I pretreated with 3 μmol/L PKM2-IN-1) is listed as 15.16. Further, the “LC3B-II expression in tumor (immunofluorescence)” value in the assay with KBM5-T315I xenograft (imatinib 100 mg/kg) is “increased”. Further, the “SQSTM1 expression in tumor (immunofluorescence)” value in the assay on KBM5-T315I xenograft (imatinib 100 mg/kg) is recorded as “decreased”. In addition, in the assay with KBM5-T315I xenograft (imatinib 100 mg/kg), the “Tumor proliferation (Ki-67 staining)” value is reported as “significantly reduced”. Also, the Tumor volume result in the assay with KBM5-T315I xenograft (intragastric every 48 h, 21 days) is “reduce”. In the assay on BCR-ABL, the BCR-ABL expression result is “reduced”. In addition, the “Effect on LDH levels” value in the assay with KBM5-T315I cells [4] is on record as “no significant effect”.

`CC1=C(CSC(=S)N2CCCCC2)C(=O)c2ccccc2C1=O` [PKM2-IN-1]: the Effect on proliferation result with KBM5-T315I cells [3] (3 μmol/L, 24 h, CCK-8, KBM5-T315I) is “did not affect”. Besides, the Synergy score with KBM5-T315I cells [3] (PKM2-IN-1 combined with imatinib, KBM5-T315I) is recorded as −4.49.

For the compound `Cc1ccc(NC(=O)c2ccc(CN3CCN(C)CC3)cc2)cc1Nc1nccc(-c2cccnc2)n1` [imatinib], in assay [5], the “Reduction of proportion of cells in the blood (HuCD45)” value is reported as “less pronounced” and the Splenomegaly entry is listed as “alleviated”. The “Sensitivity of PGK1-knockdown cells to the TKI” value in assay [6] is “increased sensitivity”.

As to `Cc1ccc(C(=O)Nc2ccc(CN3CCN(C)CC3)c(C(F)(F)F)c2)cc1C#Cc1cnc2cccnn12` [ponatinib], the “Sensitivity of PGK1-knockdown cells to the TKI” value in [6] is reported as “increased sensitivity”.
